Test results as given in ChEMBL document CHEMBL1139475, “Structural, mutagenic, and kinetic analysis of the binding of substrates and inhibitors of human phenylethanolamine N-methyltransferase” (J Med Chem, 2005).

Tests used:
[1] = biological target: T1, Phenylethanolamine N-methyltransferase (Homo sapiens, UniProt P11086); experiment: Binding affinity to human free PNMT
T1 sequence (P11086 whole entry): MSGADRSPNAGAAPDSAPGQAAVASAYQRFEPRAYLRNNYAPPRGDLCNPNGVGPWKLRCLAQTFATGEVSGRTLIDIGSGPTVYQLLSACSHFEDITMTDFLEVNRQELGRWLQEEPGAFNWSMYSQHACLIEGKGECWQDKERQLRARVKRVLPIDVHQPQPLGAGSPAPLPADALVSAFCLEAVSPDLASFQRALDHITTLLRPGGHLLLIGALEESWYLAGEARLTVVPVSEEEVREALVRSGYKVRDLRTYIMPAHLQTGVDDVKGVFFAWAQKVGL

[2] = Binding affinity to human PNMT-S-adenosyl-L-methionine complex
[3] = biological target: Phenylethanolamine N-methyltransferase (Homo sapiens, UniProt P11086, K57A); experiment: (§1) Activity of human PNMT K57A mutant assessed as phenylethanolamine methylation
Outline: (§2)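 C-terminally His6-tagged human PNMT mutants made by site-directed mutagenesis, expressed in E. coli BL21(DE3)-pLysS, and purified by Ni affinity then gel filtration. Steady-state kinetics used 50 mM potassium phosphate pH 8.0 with [3H]-AdoMet and phenylethanolamine, each varied between 0.3 and 3 × Km. Incubation was 30 min at 30 °C, quenched with borate pH 10, extracted into toluene/isoamyl alcohol, and counted by scintillation.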

[4] = biological target: Phenylethanolamine N-methyltransferase (Homo sapiens, UniProt P11086, E219A); experiment: (§3) Activity of human PNMT E219A mutant assessed as phenylethanolamine methylation; outline: as §2
[5] = biological target: T1, Phenylethanolamine N-methyltransferase; experiment: Activity of human wild type PNMT assessed as phenylethanolamine methylation
[6] = biological target: Phenylethanolamine N-methyltransferase (Homo sapiens, UniProt P11086, V53A); experiment: (§4) Activity of human PNMT V53A mutant assessed as phenylethanolamine methylation; outline: as §2
[7] = biological target: Phenylethanolamine N-methyltransferase (Homo sapiens, UniProt P11086, D267A); experiment: Activity of human PNMT D267A mutant assessed as phenylethanolamine methylation
[8] = biological target: Phenylethanolamine N-methyltransferase (Homo sapiens, UniProt P11086, D267N); experiment: (§5) Activity of human PNMT D267N mutant assessed as phenylethanolamine methylation; outline: as §2
[9] = substrate: C[S+](CC[C@H](N)C(=O)[O-])C[C@H]1O[C@@H](n2cnc3c(N)ncnc32)[C@H](O)[C@@H]1O; experiment: as §4; outline: as §2
[10] = substrate: NCC(O)c1ccc(Cl)c(Cl)c1; experiment: as §4; outline: as §2
[11] = substrate: C[S+](CC[C@H](N)C(=O)[O-])C[C@H]1O[C@@H](n2cnc3c(N)ncnc32)[C@H](O)[C@@H]1O; experiment: as §3; outline: as §2
[12] = substrate: NCC(O)c1ccc(Cl)c(Cl)c1; experiment: as §3; outline: as §2
[13] = substrate: C[S+](CC[C@H](N)C(=O)[O-])C[C@H]1O[C@@H](n2cnc3c(N)ncnc32)[C@H](O)[C@@H]1O; details: Homo sapiens
[14] = substrate: NCC(O)c1ccc(Cl)c(Cl)c1; details: Homo sapiens
[15] = substrate: C[S+](CC[C@H](N)C(=O)[O-])C[C@H]1O[C@@H](n2cnc3c(N)ncnc32)[C@H](O)[C@@H]1O; experiment: as §5; outline: as §2
[16] = substrate: NCC(O)c1ccc(Cl)c(Cl)c1; experiment: as §5; outline: as §2
[17] = substrate: C[S+](CC[C@H](N)C(=O)[O-])C[C@H]1O[C@@H](n2cnc3c(N)ncnc32)[C@H](O)[C@@H]1O; experiment: as §1; outline: as §2
[18] = substrate: NCC(O)c1ccc(Cl)c(Cl)c1; experiment: as §1; outline: as §2
[19] = substrate: C[S+](CC[C@H](N)C(=O)[O-])C[C@H]1O[C@@H](n2cnc3c(N)ncnc32)[C@H](O)[C@@H]1O; details: Homo sapiens; remark: listed apart in the source
[20] = substrate: NCC(O)c1ccc(Cl)c(Cl)c1; details: Homo sapiens; remark: listed apart in the source

CC(N)c1cccc(Cl)c1Cl (stereo not given)
Ki [1]: 1.33 µM | Ki [2]: 0.072 µM

C[S+](CC[C@H](N)C(=O)[O-])C[C@H]1O[C@@H](n2cnc3c(N)ncnc32)[C@H](O)[C@@H]1O (stereo not given in full) [ADEMETIONINE]
Kd [3]: 10.7 µM | Kd [4]: 7.5 µM | Kd [5]: 4.8 µM | Kd [6]: 7.1 µM | Kd [7]: 11 µM | Kd [8]: 7.5 µM

B1: Phenylethanolamine N-methyltransferase (Homo sapiens), P11086 V53A (protein)
chain: MSGADRSPNAGAAPDSAPGQAAVASAYQRFEPRAYLRNNYAPPRGDLCNPNGAGPWKLRCLAQTFATGEVSGRTLIDIGSGPTVYQLLSACSHFEDITMTDFLEVNRQELGRWLQEEPGAFNWSMYSQHACLIEGKGECWQDKERQLRARVKRVLPIDVHQPQPLGAGSPAPLPADALVSAFCLEAVSPDLASFQRALDHITTLLRPGGHLLLIGALEESWYLAGEARLTVVPVSEEEVREALVRSGYKVRDLRTYIMPAHLQTGVDDVKGVFFAWAQKVGL
Km [9]: 9.6 µM | Km [10]: 1630 µM

B2: Phenylethanolamine N-methyltransferase (Homo sapiens), P11086 E219A (protein)
chain: MSGADRSPNAGAAPDSAPGQAAVASAYQRFEPRAYLRNNYAPPRGDLCNPNGVGPWKLRCLAQTFATGEVSGRTLIDIGSGPTVYQLLSACSHFEDITMTDFLEVNRQELGRWLQEEPGAFNWSMYSQHACLIEGKGECWQDKERQLRARVKRVLPIDVHQPQPLGAGSPAPLPADALVSAFCLEAVSPDLASFQRALDHITTLLRPGGHLLLIGALEASWYLAGEARLTVVPVSEEEVREALVRSGYKVRDLRTYIMPAHLQTGVDDVKGVFFAWAQKVGL
Km [11]: 7.1 µM | Km [12]: 580 µM

B3: Phenylethanolamine N-methyltransferase (Homo sapiens), P11086 (protein)
chain: MSGADRSPNAGAAPDSAPGQAAVASAYQRFEPRAYLRNNYAPPRGDLCNPNGVGPWKLRCLAQTFATGEVSGRTLIDIGSGPTVYQLLSACSHFEDITMTDFLEVNRQELGRWLQEEPGAFNWSMYSQHACLIEGKGECWQDKERQLRARVKRVLPIDVHQPQPLGAGSPAPLPADALVSAFCLEAVSPDLASFQRALDHITTLLRPGGHLLLIGALEESWYLAGEARLTVVPVSEEEVREALVRSGYKVRDLRTYIMPAHLQTGVDDVKGVFFAWAQKVGL
Km [13]: 1.2 µM | Km [14]: 100 µM

B4: Phenylethanolamine N-methyltransferase (Homo sapiens), P11086 D267N (protein)
chain: MSGADRSPNAGAAPDSAPGQAAVASAYQRFEPRAYLRNNYAPPRGDLCNPNGVGPWKLRCLAQTFATGEVSGRTLIDIGSGPTVYQLLSACSHFEDITMTDFLEVNRQELGRWLQEEPGAFNWSMYSQHACLIEGKGECWQDKERQLRARVKRVLPIDVHQPQPLGAGSPAPLPADALVSAFCLEAVSPDLASFQRALDHITTLLRPGGHLLLIGALEESWYLAGEARLTVVPVSEEEVREALVRSGYKVRDLRTYIMPAHLQTGVNDVKGVFFAWAQKVGL
Km [15]: 7.1 µM | Km [16]: 1640 µM

B5: Phenylethanolamine N-methyltransferase (Homo sapiens), P11086 K57A (protein)
chain: MSGADRSPNAGAAPDSAPGQAAVASAYQRFEPRAYLRNNYAPPRGDLCNPNGVGPWALRCLAQTFATGEVSGRTLIDIGSGPTVYQLLSACSHFEDITMTDFLEVNRQELGRWLQEEPGAFNWSMYSQHACLIEGKGECWQDKERQLRARVKRVLPIDVHQPQPLGAGSPAPLPADALVSAFCLEAVSPDLASFQRALDHITTLLRPGGHLLLIGALEESWYLAGEARLTVVPVSEEEVREALVRSGYKVRDLRTYIMPAHLQTGVDDVKGVFFAWAQKVGL
Km [17]: 11.7 µM | Km [18]: 1310 µM

B6: Phenylethanolamine N-methyltransferase (Homo sapiens), P11086 D267A (protein)
chain: MSGADRSPNAGAAPDSAPGQAAVASAYQRFEPRAYLRNNYAPPRGDLCNPNGVGPWKLRCLAQTFATGEVSGRTLIDIGSGPTVYQLLSACSHFEDITMTDFLEVNRQELGRWLQEEPGAFNWSMYSQHACLIEGKGECWQDKERQLRARVKRVLPIDVHQPQPLGAGSPAPLPADALVSAFCLEAVSPDLASFQRALDHITTLLRPGGHLLLIGALEESWYLAGEARLTVVPVSEEEVREALVRSGYKVRDLRTYIMPAHLQTGVADVKGVFFAWAQKVGL
Km [19]: 2.4 µM | Km [20]: 2050 µM
